The results in this text go back to ChEMBL document CHEMBL3860044, “The Rational Design, Synthesis, and Antimicrobial Properties of Thiophene Derivatives That Inhibit Bacterial Histidine Kinases” (J Med Chem, 2016).

The structures appear in SMILES notation. Converted amounts (≈) assume the structure as drawn. The source made the active and inactive calls.

Assay [1] relates to Staphylococcus aureus. Nature of the assay: Antibacterial activity against penicillin G-resistant/penicillinase producing Staphylococcus aureus isolate C1P15 by broth microdilution method. The format is functional. A digest of the protocol: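 Broth microdilution per EUCAST on the clinical S. aureus isolate C1P15 (penicillinase producer, penicillin G resistant). Inoculum 10⁶ bacteria per mL. Run in triplicate. S. aureus ATCC 29213 served as the quality-control strain.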
In general terms: Broth dilution looks for growth in wells or tubes with falling amounts of substance.

Assay [2] has as its system Staphylococcus aureus. Nature of the assay: Bactericidal activity against penicillin G-resistant/penicillinase producing Staphylococcus aureus isolate C1P15 by broth microdilution method. It is filed as functional. The gist of the method: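 MBC on clinical S. aureus isolate C1P15 (penicillinase, penicillin G resistant), following EUCAST broth microdilution at 10⁶ bacteria per mL, in triplicate. The MIC dilution and at least two more concentrated dilutions were plated and enumerated as CFU/mL. S. aureus ATCC 29213 served as quality control.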

Assay [3] deals with Staphylococcus aureus. Briefly: Bactericidal activity against Staphylococcus aureus ATCC 29213 by broth microdilution method. It is filed as functional. A digest of the protocol:
(§1)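 Clinical resistant isolates and quality control strains (S. aureus ATCC 29213, E. coli ATCC 25922) are tested by EUCAST broth microdilution with a 10⁶ bacteria/mL inoculum, in triplicate, with or without a fixed adjuvant concentration. For MBC, the MIC dilution and at least two more concentrated dilutions are plated and CFU/mL counted.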

Assay [4] has as its system Staphylococcus aureus. Briefly: Antibacterial activity against Staphylococcus aureus ATCC 29213 by broth microdilution method. The format is functional. The gist of the method: as §1
For assay [5], the system named is Staphylococcus aureus. Briefly: Antimicrobial activity against methicillin-resistant Staphylococcus aureus USA300 TCH1516 at 30 ug after 20 hrs by disk diffusion assay. The format is functional. The following applies: USA300_TCH1516. On the technique in general: Agar diffusion results depend on both activity and mobility in agar.
The subject of assay [6] is Staphylococcus aureus. Nature of the assay: Bactericidal activity against methicillin-resistant Staphylococcus aureus USA300 TCH1516 at 50 ug/ml upto 9 hrs. It is filed as functional. The following applies: USA300_TCH1516. The gist of the method:
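Culture inoculated at OD600 0.05 and grown until OD600 reaches 0.5–0.6, when additives are added; chloramphenicol and vancomycin serve as controls. OD600 is followed before and after addition for several hours. For S. aureus the assay uses fewer time points and a smaller volume.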

Assay [7] relates to Bacillus subtilis subsp. subtilis str. JH642. Briefly: Bactericidal activity against Bacillus subtilis JH642 assessed as clearing of bacterial culture at 50 ug/ml upto 9 hrs. The format is functional. A digest of the protocol:
(§2)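 B. subtilis JH642 grown overnight in LB, diluted into 20 mL LB at OD600 0.05, grown at 37 °C. Compound added at OD600 0.5–0.6. OD600 followed before and after addition over several hours. Vancomycin served as bactericidal control and chloramphenicol as bacteriostatic control.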

Assay [8] has the same test system. Briefly: Bactericidal activity against Bacillus subtilis JH642 assessed as bacterial cell lysis at 50 ug/ml upto 9 hrs. The format is functional. A digest of the protocol:
as §2

Assay [9] concerns Escherichia coli. Nature of the assay: Bactericidal activity against amoxicillin-resistant Escherichia coli isolate G28 harboring beta-lactamase by broth microdilution method. The format is functional. The gist of the method:
as §1

Assay [10] concerns Escherichia coli. Briefly: Antibacterial activity against Escherichia coli ATCC 25922 by broth microdilution method. The format is functional. A digest of the protocol: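 Broth microdilution per EUCAST, quality-control strain alongside resistant clinical isolates; inoculum 10⁶ bacteria per mL; run in triplicate with or without adjuvant at fixed 25 µg/mL combined with β-lactams or ofloxacin. MIC read as lowest concentration with no growth; MBC from plating the MIC dilution and at least two higher dilutions, counting CFU/mL.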

The test system of assay [11] is Escherichia coli. Particulars: 200 uM.

What is called MIC is the lowest concentration found to suppress growth. The term MBC denotes the smallest concentration meeting the test's criterion for killing. Low values mean more potent killing, high ones less potent killing.

Take `Cc1onc(-c2ccccc2Cl)c1C(=O)N[C@@H]1C(=O)N2[C@@H]1SC(C)(C)[C@@H]2C(=O)O` [CLOXACILLIN]: the MIC in [1] and in assay [4] was 1 µg/mL (≈ 2.29 µM) each time. Besides, the MBC in assay [2] and in assay [3] was 1 µg/mL (≈ 2.29 µM) each time.

With `CN[C@H](CC(C)C)C(=O)N[C@H]1C(=O)N[C@@H](CC(N)=O)C(=O)N[C@H]2C(=O)N[C@H]3C(=O)N[C@H](C(=O)N[C@H](C(=O)O)c4cc(O)cc(O)c4-c4cc3ccc4O)[C@H](O)c3ccc(c(Cl)c3)Oc3cc2cc(c3O[C@@H]2O[C@H](CO)[C@@H](O)[C@H](O)[C@H]2O[C@H]2C[C@](C)(N)[C@H](O)[C@H](C)O2)Oc2ccc(cc2Cl)[C@H]1O`, the result in assay [5], in [6], in [7] and in [8] was Active.

In the case of `CO/N=C(\C(=O)N[C@@H]1C(=O)N2C(C(=O)O)=C(COC(C)=O)CS[C@H]12)c1csc(N)n1` [CEFOTAXIME], in [9], the minimal bactericidal concentration (MBC) is 1 µg/mL (≈ 2.2 µM). This compound also returned an MIC in assay [10] of 0.125 µg/mL (≈ 0.274 µM).

Turning to `O=C(O)c1cn(C2CC2)c2cc(N3CCNCC3)c(F)cc2c1=O`, the inhibition result in assay [11] is “Active”.
